The results in this text go back to ChEMBL document CHEMBL1208666, “Novel 6,8-dibromo-4(3H)quinazolinone derivatives of anti-bacterial and anti-fungal activities” (2010).

In brackets after ≈: the same amount, converted by molar mass. Activity calls are given as the source filed them. The rule behind the calls is not given here.

Experiment [1] concerns Escherichia coli. Kind of experiment: Antibacterial activity against Escherichia coli O157 at 100 ug/ml after 24 hrs by paper disc diffusion technique. Type of experiment: functional. To be noted: O157, 24 h, read-out: IZ. In general terms: A growth-free zone around the sample is the usual read-out of agar diffusion tests.
The test system of experiment [2] is Escherichia coli. The experiment can be described thus: Antibacterial activity against Escherichia coli O157 after 24 hrs by agar streak dilution method. The class given is functional. As to conditions: O157, 24 h.
Experiment [3] deals with Salmonella typhimurium. The experiment can be described thus: Antibacterial activity against Salmonella Typhimurium at 100 ug/ml after 24 hrs by paper disc diffusion technique. Type of experiment: functional, Salmonella enterica subsp. enterica serovar Typhimurium. As to conditions: Salmonella enterica, read-out: IZ. The gist of the method: (§1)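 Paper disc diffusion on Mueller Hinton agar, autoclaved at 120 °C for 30 min. Medium at 40–50 °C was seeded at 1 ml/100 ml with a 10^5 cfu/ml suspension matched to 0.9 McFarland. It was poured 3–4 mm deep, and discs with compound in DMSO were laid on it. Plates were pre-incubated 1 h at room temperature, then 37 °C for 24 h. The inhibition zone was measured.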

Experiment [4] relates to Salmonella typhimurium. Kind of experiment: Antibacterial activity against Salmonella Typhimurium after 24 hrs by agar streak dilution method. The class given is functional, Salmonella enterica subsp. enterica serovar Typhimurium. To be noted: Salmonella enterica. The procedure, abridged:
(§2)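 Agar streak dilution on Mueller Hinton agar. Compound stock in DMSO was added in graded amounts to molten sterile agar at 40–50 °C. This was poured 3–4 mm deep and left to solidify. Bacterial suspension of about 10^5 cfu/ml was applied to the serially diluted plates. Plates were incubated at 37 °C for 24 h to read the MIC. Strains were food-poisoning isolates from animal byproducts.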

In experiment [5] the test system is Listeria monocytogenes. Kind of experiment: Antibacterial activity against Listeria monocytogenes at 100 ug/ml after 24 hrs by paper disc diffusion technique. Type of experiment: functional. As to conditions: read-out: IZ. The procedure, abridged: as §1
The subject of experiment [6] is Listeria monocytogenes. Kind of experiment: Antibacterial activity against Listeria monocytogenes after 24 hrs by agar streak dilution method. Type of experiment: functional. The gist of the method: as §2
Experiment [7] deals with Staphylococcus aureus. The experiment can be described thus: Antibacterial activity against Staphylococcus aureus at 100 ug/ml after 24 hrs by paper disc diffusion technique. The class given is functional. As to conditions: read-out: IZ. The gist of the method: as §1
Experiment [8] concerns Staphylococcus aureus. Kind of experiment: Antibacterial activity against Staphylococcus aureus after 24 hrs by agar streak dilution method. The class given is functional. The gist of the method:
as §2

Experiment [9] relates to Pseudomonas aeruginosa. The experiment can be described thus: Antibacterial activity against Pseudomonas aeruginosa at 100 ug/ml after 24 hrs by paper disc diffusion technique. The class given is functional. As to conditions: read-out: IZ. The procedure, abridged: as §1
Experiment [10] concerns Pseudomonas aeruginosa. Kind of experiment: Antibacterial activity against Pseudomonas aeruginosa after 24 hrs by agar streak dilution method. Type of experiment: functional. The procedure, abridged: as §2
Experiment [11] relates to Bacillus cereus. Kind of experiment: Antibacterial activity against Bacillus cereus at 100 ug/ml after 24 hrs by paper disc diffusion technique. To be noted: read-out: IZ. Type of experiment: functional. The procedure, abridged:
as §1

Experiment [12] relates to Bacillus cereus. The experiment can be described thus: Antibacterial activity against Bacillus cereus after 24 hrs by agar streak dilution method. Type of experiment: functional. The procedure, abridged: as §2
For another experiment, the system named is Candida albicans. The experiment can be described thus: Antifungal activity against Candida albicans at 100 ug/ml after 48 hrs by paper disc diffusion technique. The class given is functional. The procedure, abridged:
(§3)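 Paper disc diffusion on Sabouraud dextrose agar, autoclaved at 120 °C for 30 min. Medium at 40–50 °C was seeded at 1 ml/100 ml with a 10^5 cfu/ml fungal suspension matched to 0.9 McFarland. It was poured 3–4 mm deep, and compound discs in DMSO were applied. Plates were pre-incubated 1 h at room temperature, then 28 °C for 48 h. The inhibition zone was recorded.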

The test system of experiment [13] is Aspergillus flavus. The experiment can be described thus: Antifungal activity against Aspergillus flavus at 100 ug/ml after 48 hrs by paper disc diffusion technique. The class given is functional. To be noted: for zone of inhibition at 100 µg/mL: read-out: IZ. The procedure, abridged: as §3
For experiment [14], the system named is Aspergillus flavus. The experiment can be described thus: Antifungal activity against Aspergillus flavus after 48 hrs by agar streak dilution method. Type of experiment: functional. The gist of the method:
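Fungal MIC by agar streak dilution on Sabouraud dextrose agar. Compound stock in DMSO was added in graded amounts to molten sterile medium at 40–50 °C. This was poured 3–4 mm deep and left to solidify. Fungal suspension of about 10^5 cfu/ml was applied to the serially diluted plates. Plates were incubated at 37 °C for 48 h.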

On to `O=C(NN1C(=O)CSC1c1ccccc1)c1ccc(-n2c(-c3ccccc3)nc3c(Br)cc(Br)cc3c2=O)cc1` (stereo unspecified), for which the zone of inhibition at 100 µg/mL in the experiment with Escherichia coli [1] came to 10 mm; with Salmonella typhimurium [3], 16 mm; in the experiment with Listeria monocytogenes [5], 13 mm; in the experiment with Staphylococcus aureus [7], 12 mm; in the experiment with Pseudomonas aeruginosa [9], 12 mm; in the experiment on Bacillus cereus [11], 9 mm. Further, the MIC in the experiment on Escherichia coli [2] was more than 50 µg/mL; against Salmonella typhimurium [4] it was 4.1 µg/mL (≈ 6.06 µM); in the experiment on Listeria monocytogenes [6], 32 µg/mL (≈ 47.3 µM); in the experiment on Staphylococcus aureus [8], 25 µg/mL (≈ 37 µM); with Pseudomonas aeruginosa [10], 35 µg/mL (≈ 51.7 µM); against Bacillus cereus [12] it was 50 µg/mL (≈ 73.9 µM). The “inhibition zone (IZ)” value in the experiment on Candida albicans and with Aspergillus flavus [13] was “inactive” throughout.
Take `O=C1CC(=O)N(C(=O)c2ccc(-n3c(-c4ccccc4)nc4c(Br)cc(Br)cc4c3=O)cc2)N1`: the zone of inhibition at 100 µg/mL with Salmonella typhimurium [3] amounted to 12 mm; with Listeria monocytogenes [5], 10 mm; in the experiment with Staphylococcus aureus [7], 9 mm; in the experiment with Pseudomonas aeruginosa [9] it was 11 mm; with Bacillus cereus [11], 10 mm; with Aspergillus flavus [13], 18 mm. Besides, the MIC is 50 µg/mL (≈ 85.9 µM) against Salmonella typhimurium [4]; more than 50 µg/mL against Listeria monocytogenes [6]; more than 50 µg/mL in the experiment on Staphylococcus aureus [8]; more than 50 µg/mL with Pseudomonas aeruginosa [10]; more than 50 µg/mL against Bacillus cereus [12]; 1.9 µg/mL (≈ 3.26 µM) in the experiment on Aspergillus flavus [14]. In the experiment with Candida albicans, the “inhibition zone (IZ)” value was “inactive”.
Turning to `Cc1ccc(/C=N/NC(=O)c2ccc(-n3c(-c4ccccc4)nc4c(Br)cc(Br)cc4c3=O)cc2)cc1`, the zone of inhibition at 100 µg/mL in the experiment with Escherichia coli [1] is 11 mm; in the experiment with Salmonella typhimurium [3], 15 mm; in the experiment on Listeria monocytogenes [5], 13 mm; with Staphylococcus aureus [7], 12 mm; with Pseudomonas aeruginosa [9] it was 15 mm; in the experiment with Bacillus cereus [11], 11 mm. In addition, the zone of inhibition at 100 µg/mL with Aspergillus flavus [13] came out at 12 mm. The MIC with Escherichia coli [2] stood at 40 µg/mL (≈ 64.9 µM); in the experiment on Salmonella typhimurium [4] it was 5 µg/mL (≈ 8.11 µM); against Listeria monocytogenes [6], 30 µg/mL (≈ 48.7 µM); against Staphylococcus aureus [8], 25 µg/mL (≈ 40.6 µM); in the experiment on Pseudomonas aeruginosa [10] it was 2.5 µg/mL (≈ 4.06 µM); in the experiment on Bacillus cereus [12] it was 35 µg/mL (≈ 56.8 µM). In the experiment on Aspergillus flavus [14], this molecule gave an MIC of 20 µg/mL (≈ 32.5 µM). The “inhibition zone (IZ)” value in the experiment with Candida albicans is “inactive”.
For `O=C(N/N=C/c1ccccc1O)c1ccc(-n2c(-c3ccccc3)nc3c(Br)cc(Br)cc3c2=O)cc1`, the zone of inhibition at 100 µg/mL in the experiment on Escherichia coli [1] was found to be 10 mm; in the experiment with Salmonella typhimurium [3], 13 mm; in the experiment with Listeria monocytogenes [5], 11 mm; in the experiment with Staphylococcus aureus [7] it was 15 mm; in the experiment with Pseudomonas aeruginosa [9], 11 mm; in the experiment with Bacillus cereus [11], 13 mm. The zone of inhibition at 100 µg/mL in the experiment on Aspergillus flavus [13] came out at 15 mm. The MIC in the experiment on Escherichia coli [2] is 50 µg/mL (≈ 80.9 µM); against Salmonella typhimurium [4], 30 µg/mL (≈ 48.5 µM); against Listeria monocytogenes [6] it was 50 µg/mL (≈ 80.9 µM); against Staphylococcus aureus [8], 12.5 µg/mL (≈ 20.2 µM); against Pseudomonas aeruginosa [10], more than 50 µg/mL; in the experiment on Bacillus cereus [12] it was 25.5 µg/mL (≈ 41.2 µM). 10.5 µg/mL (≈ 17 µM) was the least that counted as inhibitory against Aspergillus flavus [14] (MIC). Moreover, in the experiment with Candida albicans, the “inhibition zone (IZ)” value is “inactive”.
Regarding `O=C(NN1C(=O)CSC1c1ccccc1O)c1ccc(-n2c(-c3ccccc3)nc3c(Br)cc(Br)cc3c2=O)cc1` (stereo unspecified), the zone of inhibition at 100 µg/mL amounted to 13 mm in the experiment with Escherichia coli [1]; 12 mm in the experiment with Salmonella typhimurium [3]; 15 mm in the experiment with Listeria monocytogenes [5]; 11 mm in the experiment on Staphylococcus aureus [7]; 12 mm in the experiment on Pseudomonas aeruginosa [9]; 9 mm with Bacillus cereus [11]. Also, the MIC is 30 µg/mL (≈ 43.3 µM) against Escherichia coli [2]; 50 µg/mL (≈ 72.2 µM) in the experiment with Salmonella typhimurium [4]; 15 µg/mL (≈ 21.7 µM) with Listeria monocytogenes [6]; 45 µg/mL (≈ 65 µM) in the experiment on Staphylococcus aureus [8]; 35 µg/mL (≈ 50.5 µM) in the experiment with Pseudomonas aeruginosa [10]; more than 50 µg/mL against Bacillus cereus [12]. Moreover, the “inhibition zone (IZ)” value with Candida albicans and in the experiment on Aspergillus flavus [13] was “inactive” each time.

What is called MIC is the lowest concentration that inhibits growth of the organism. A higher MIC goes with a need for much substance.
